Screening data from PubChem.
CHOP inhibitor = blocks CHOP induction under ER stress; CHO-K1 CHOP-promoter luciferase, tunicamycin-induced, 15-18 h; inhibition, % at 10 µM; hit rate 3.8% among 220,000; AID 2732;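 active = compounds that reduced the stress-induced luciferase reporter signal by more than about 70% of percent inhibition, limit read from the data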;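 note: 0% = tunicamycin plus vehicle and 100% = wells without tunicamycin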
CHOP UPR activ = activators of apoptotic arm of unfolded protein response (CHOP); CHO-CHOP luciferase reporter, UPR activation, luminescence; percent of tunicamycin response over DMSO baseline; activation, % at 10 µM; hit rate 0.34% among 330,000; AID 449763;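 active = at 10 µM dose, activation of 40% or more, normalized to positive control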;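 note: 100% = tunicamycin at 10 µg/mL and 0% = DMSO alone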
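Material: CHO-CHOP cells, stable luciferase reporter of PERK-eIF2a-CHOP signalling; quantity: 500 reporter cells seeded per well; buffer or medium: F12 medium containing 10% fetal bovine serum; compound: one dose, 10 µM in 0.5% DMSO; incubation: 6 h compound treatment, 37 °C; measured by: Steady-Glo luciferase luminescence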
UPR XBP1 act = activators of adaptive arm of unfolded protein response (XBP1); CHO-XBP1 luciferase reporter, IRE1-XBP1 UPR activation, luminescence; percent of tunicamycin response, DMSO as zero; activation, % at 20 µM; hit rate 0.33% among 330,000;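 active = versus positive control, 20 µM dose yields 30% or more activation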;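 note: 100% = tunicamycin at 10 µg/mL and 0% = DMSO only wells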
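Material – CHO cell line with stable XBP1 luciferase reporter · Buffer or medium – F12 plus 10% FBS · Compound – single point, 20 µM final compound, 1% DMSO · Schedule – 16-18 h cell attachment at 37 °C, then 6 h compound exposure · Signal – Steady-Glo luminescence read · Benchmarks – high control tunicamycin 10 µg/mL final, low control DMSO vehicle only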
aDG glyco act = increases alpha dystroglycan glycosylation. activation, % at 10 µM. AID 624168. Pro5-aDG cells, alpha-DG glycosylation AlphaScreen (IIH6); 0% Pro5, 100% B10-LARGE cell signal. hit rate 0.22% among 360,000;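 active = activation of at least 8% versus controls, or a plate z-score of at least 8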;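 note: Pro5 are CHO cells carrying HIG-tagged alpha-DG that lacks glycosylation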
NR3A LBD binder = NR3A (human) ligand-binding domain modulation; NR3A LBD differential scanning fluorimetry, Tm shift; 0% = protein alone, 100% = glycine-bound protein; Tm shift relative to glycine control, % at 25 µM; hit rate 2.5% among 340,000;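 active = melting temperature shift of at least 10% of the positive control shift, at one fixed dose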
MPTP inh = permeability transition pore inhibition. isolated mouse mitochondria, Ca2+ swelling absorbance, 30 min. inhibition, % at 10 µM. hit rate 1.4% among 360,000. AID 602449;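 active = inhibition of 50% or more, scaled per plate between neutral and stimulator controls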;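 note: 0% = DMSO wells given calcium and 100% = 1 mM EGTA wells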
Numbers without * were called inactive; x = no result shown. Only some compounds are listed: those with a hit (about 5.6% of all), similar ones and a draw of the others.

SMILES	CHOP inhibitor	CHOP UPR activ	UPR XBP1 act	aDG glyco act	NR3A LBD binder	MPTP inh
COc1ccc(NC(=O)CC2C(=O)N(c3cccc(OC)c3)C(=O)N2CCC(C)C)cc1 (stereo not given)	22.1	-0.9	0.7	-0.2	11.2*	-1.0
O=[N+]([O-])c1cccc(NNS(=O)(=O)c2ccccc2F)c1	x	-0.2	-6.9	0.0	2.4	-1.1
Cc1ncoc1C(=O)NC1CCCc2c1cnn2-c1cc(F)cc(F)c1 (stereo not given)	x	x	x	0.2	x	2.8
O=c1c(C=Nc2ccc(Cl)cc2)c[nH]n1-c1cccc(Cl)n1	83.4*	1.6	-1.3	-0.1	1.4	-1.3
C=CCn1c(N/N=C/c2ccc(O)cc2)nc2ccccc2c1=O	3.7	6.5	9.8	1.0	11.7*	2.1
CC(=O)c1sc2nc(-c3cccs3)ccc2c1N	-18.9	3.8	1.4	-0.5	22.4*	1.2
O=C(O)c1ccccc1NS(=O)(=O)c1ccc(N/N=C/c2cccc(O)c2O)c([N+](=O)[O-])c1	x	x	x	-0.1	31.8*	2.5
CCn1c(=S)sc2c(=O)n(CC(=O)Nc3ccc(OC)c(Cl)c3)c(C)nc21	x	3.8	-3.0	0.1	12.2*	1.3
O=C1CC(c2ccco2)CC(O)=C1C=Nc1cc(Cl)cc(Cl)c1 (stereo not given)	84.2*	29.2	3.4	0.3	0.0	-1.2
O=[N+]([O-])c1nn(-c2ccc3c(c2)OCCO3)n(O)c1=NC1CCCCCC1	77.3*	0.0	-2.2	-0.1	-1.1	-0.8
Cc1cc(/C=C2\SC(=Nc3ccccc3)NC2=O)c(C)n1-c1ccc(S(N)(=O)=O)cc1	92.3*	0.4	6.7	-0.3	-20.2	-1.7
Cc1cc(Cl)ccc1NC(=S)NCc1ccc(S(N)(=O)=O)cc1	-3.5	-1.1	-2.5	-0.2	-4.0	-1.0
Cc1cc(C(=O)Nc2ccc(S(=O)(=O)N3CCOCC3)cc2)ccc1[N+](=O)[O-]	x	0.4	-0.3	-0.1	30.4*	-1.0
O=C(N/N=C/c1ccncc1)c1cccc(NC(=O)c2ccc(Cl)cc2)c1	52.8	0.4	-1.5	0.4	25.5*	1.7
Cc1ccc(OCCN2C(=O)c3ccccc3C2=O)cc1	-11.0	2.6	2.0	0.2	3.7	-1.7
CCc1nc2c(OCCn3cccc3)cccn2c1N(C)C(=O)c1ccco1	x	x	x	0.0	x	0.4
CSc1ccccc1OCc1cc(C(=O)N(C)Cc2nonc2C)no1	x	0.8	0.3	0.3	13.1*	0.6
C[C@H]1CC[C@H]2C(=O)N3[C@H](c4ccccc4Br)[C@@H](C)CC[C@H]3C(=O)N2[C@@H]1c1ccccc1Br	84.9*	4.0	15.7	x	x	x
COc1cc(C2Nc3cc(Cl)c(S(N)(=O)=O)cc3S(=O)(=O)N2)cc(OC)c1OC (stereo not given)	14.0	-1.6	1.1	0.0	1.0	0.1
CCN1C(=O)/C(=C2/Sc3ccc(OC)cc3N2C)SC1=Nc1ccc(OC)cc1	1.0	-0.3	0.9	0.0	-4.2	-1.8
C[C@@H]1CN([C@@H](C)CO)C(=O)c2cc(NC(=O)C3CC3)ccc2O[C@@H]1CN(C)C(=O)NC1CCCCC1	x	-1.8	-1.3	-0.2	-0.4	0.7
Cc1cnn(C(=S)NCc2ccc(Cl)cc2)c1	73.6*	-1.5	1.9	x	-7.7	x
O=[N+]([O-])c1cc(CN2CCCC2)c2cccnc2c1O	18.1	x	x	0.1	-15.6	25.8
COc1ccc(NCc2cc3cc(OC)ccc3[nH]c2=O)cc1	-63.8	0.6	1.2	0.0	-1.3	0.7
Cc1cnc(NC(=O)c2c(O)c3cccc4c3n(c2=O)CCC4)s1	75.9*	x	x	x	x	x
SMILES	CHOP inhibitor	CHOP UPR activ	UPR XBP1 act	aDG glyco act	NR3A LBD binder	MPTP inh
CCOC(=O)/C(=N\Nc1ccccc1)P(=O)(c1ccccc1)c1ccccc1	6.8	1.8	-1.9	-0.1	-1.1	3.1
CN(/N=C/c1cc(Cl)ccc1O)C1=NS(=O)(=O)c2ccccc21	x	-0.8	-0.8	-0.1	11.8*	6.0
Cc1nc2c(nc1C)C(=O)c1ccccc1C2=O	x	x	x	14.3*	0.3	2.6
CC(=O)Nc1ccc(C=NNc2ccc(S(=O)(=O)Nc3ccccc3C(=O)O)cc2[N+](=O)[O-])cc1	x	0.1	0.5	-0.1	22.5*	1.3
COCCNC(=O)C1(C)CCN(C(=O)c2ccc(C(F)(F)F)nc2C)C1 (stereo not given)	x	x	x	-0.2	x	0.6
Cc1cc(C)cc(OCC(=O)N/N=C/c2ccc([N+](=O)[O-])o2)c1	-90.5	3.7	-1.8	6.7	0.8	1.0
CCCCOc1ccc(S(=O)(=O)N2CCCCCC2)cc1	91.0*	0.4	-0.7	-0.1	0.5	1.3
CN1CCc2c(sc(NC(=O)c3ccc(S(=O)(=O)N4CCOCC4)cc3)c2C(N)=O)C1	-3.5	-1.8	-0.9	0.9	0.6	-1.1
CC(Sc1ccccc1F)C(=O)Nc1ccc2c(c1)OCCO2 (stereo not given)	x	4.9	1.1	0.0	1.9	-0.3
Fc1ccc2nc(Nc3nc4cc5c(cc4s3)OCCO5)sc2c1	21.0	5.0	0.2	0.3	3.8	40.7
COc1ccc(C(=O)Nc2ccc(NC(=O)c3cccs3)c(OC)c2)cc1Cl	-12.9	-0.5	-1.6	1.2	33.2*	0.0
CC1(C(=O)NS(=O)(=O)c2ccccc2Cl)CCN1C(=O)c1cccc2ccccc12 (stereo not given)	x	x	x	-0.2	x	1.4
O=C(C1CC1)N1N=C(c2ccc(Cl)cc2)CC1(O)C(F)(F)F (stereo not given)	x	1.6	0.8	0.0	-4.4	0.1
CCN(C(=O)CCc1nnc2ccc(NCc3ccco3)nn12)c1ccccc1	x	3.2	-7.4	-0.1	-2.6	-0.6
C=CCNC(=S)N/N=C/c1ccc(-c2ccc(Br)cc2)o1	-30.9	-0.3	3.1	0.0	16.5*	1.0
COc1ccc(C(=O)NCCN2CCOCC2)cc1S(=O)(=O)Nc1ccc(C)cc1	x	-0.5	-0.9	-0.1	0.3	-0.1
O=C(COC(=O)c1ccco1)c1ccc2ccccc2c1	15.4	5.1	0.1	0.3	10.2*	0.9
CC1(c2ccc3ccccc3c2)NC(=O)N(CC(=O)Nc2cccc(S(=O)(=O)N3CCOCC3)c2)C1=O (stereo not given)	3.8	-0.6	-1.3	-0.4	-1.9	3.1
COc1ccc(NC(=O)Cn2nnc(-c3ccccc3NS(=O)(=O)c3ccc(OC)cc3)n2)cc1	15.0	-1.1	6.0	0.0	1.3	2.7
Cc1nc(Oc2ccccc2)c2ccccc2n1	16.8	-1.2	-1.4	-0.3	0.8	24.4
CCc1cccc(NC(=O)Cn2c(=O)n(CCC(=O)NCC3CCCO3)c(=O)c3cc(OC)c(OC)cc32)c1 (stereo not given)	x	1.4	-4.6	0.0	-2.7	-1.2
CCc1noc(C)c1C(=O)OCC(=O)Nc1cccc(C)c1	x	-0.8	-2.9	0.3	2.5	0.6
